Source: ChEMBL document CHEMBL3784971, “Synthesis, characterization, antimicrobial and biofilm inhibitory studies of new esterquats” (Bioorg Med Chem Lett, 2016)

Columns and labels:
Staphylococcus aureus [1] = assay: Antimicrobial activity against Staphylococcus aureus MTCC 96 assessed as growth inhibition after 24 hrs by agar well diffusion method; type: functional; details: MTCC 96, 24 h
Bacillus subtilis [2] = assay: Antimicrobial activity against Bacillus subtilis MTCC 121 assessed as growth inhibition after 24 hrs by agar well diffusion method; type: functional; details: MTCC 121, 24 h
Staphylococcus aureus [3] = assay: Antimicrobial activity against Staphylococcus aureus MLS16 MTCC 2940 assessed as growth inhibition after 24 hrs by agar well diffusion method; type: functional; details: MLS16 MTCC 2940, 24 h
Micrococcus luteus [4] = assay: Antimicrobial activity against Micrococcus luteus MTCC 2470 assessed as growth inhibition after 24 hrs by agar well diffusion method; type: functional; details: MTCC 2470, 24 h
Raoultella planticola [5] = assay: Antimicrobial activity against Klebsiella planticola MTCC 530 assessed as growth inhibition after 24 hrs by agar well diffusion method; type: functional; details: MTCC 530, 24 h
Escherichia coli [6] = assay: Antimicrobial activity against Escherichia coli MTCC 739 assessed as growth inhibition after 24 hrs by agar well diffusion method; type: functional; details: MTCC 739, 24 h
Pseudomonas aeruginosa = assay: Antimicrobial activity against Pseudomonas aeruginosa MTCC 2453 assessed as growth inhibition after 24 hrs by agar well diffusion method; type: functional; details: MTCC 2453, 24 h
Candida albicans [7] = assay: Antimicrobial activity against Candida albicans MTCC 3017 assessed as growth inhibition after 24 hrs by agar well diffusion method; type: functional; details: MTCC 3017, 24 h
Candida albicans [8] = assay: Antimicrobial activity against Candida albicans MTCC 183 assessed as growth inhibition after 24 hrs by agar well diffusion method; type: functional; details: MTCC 183, 24 h
Candida albicans [9] = assay: Antimicrobial activity against Candida albicans MTCC 227 assessed as growth inhibition after 24 hrs by agar well diffusion method; type: functional; details: MTCC 227, 24 h
Candida albicans [10] = assay: Antimicrobial activity against Candida albicans MTCC 854 assessed as growth inhibition after 24 hrs by agar well diffusion method; type: functional; details: MTCC 854, 24 h
Candida albicans [11] = assay: Antimicrobial activity against Candida albicans MTCC 1637 assessed as growth inhibition after 24 hrs by agar well diffusion method; type: functional; details: MTCC 1637, 24 h
Candida albicans [12] = assay: Antimicrobial activity against Candida albicans MTCC 3018 assessed as growth inhibition after 24 hrs by agar well diffusion method; type: functional; details: MTCC 3018, 24 h
Candida albicans [13] = assay: Antimicrobial activity against Candida albicans MTCC 3958 assessed as growth inhibition after 24 hrs by agar well diffusion method; type: functional; details: MTCC 3958, 24 h
Candida albicans [14] = assay: Antimicrobial activity against Candida albicans MTCC 4748 assessed as growth inhibition after 24 hrs by agar well diffusion method; type: functional; details: MTCC 4748, 24 h
Candida albicans [15] = assay: Antimicrobial activity against Candida albicans MTCC 7315 assessed as growth inhibition after 24 hrs by agar well diffusion method; type: functional; details: MTCC 7315, 24 h
Candida parapsilosis [16] = assay: Antimicrobial activity against Candida parapsilosis MTCC 1744 assessed as growth inhibition after 24 hrs by agar well diffusion method; type: functional; details: Lodderomyces parapsilosis, MTCC 1744, 24 h
[Candida] aaseri [17] = Antimicrobial activity against Candida aaseri MTCC 1962 assessed as growth inhibition after 24 hrs by agar well diffusion method; type: functional; details: Yamadazyma aaseri, MTCC 1962, 24 h
Nakaseomyces glabratus [18] = assay: Antimicrobial activity against Candida glabrata MTCC 3019 assessed as growth inhibition after 24 hrs by agar well diffusion method; type: functional; details: MTCC 3019, 24 h
Pichia kudriavzevii [19] = assay: Antimicrobial activity against Candida krusei MTCC 3020 assessed as growth inhibition after 24 hrs by agar well diffusion method; type: functional; details: MTCC 3020, 24 h
Pichia sporocuriosa [20] = assay: Antimicrobial activity against Issatchenkia hanoiensis MTCC 4755 assessed as growth inhibition after 24 hrs by agar well diffusion method; type: functional; details: MTCC 4755, 24 h
Staphylococcus aureus [21] = assay: Bactericidal activity against Staphylococcus aureus MTCC 96 after 24 hrs by serial dilution method; type: functional; details: MTCC 96, 24 h
Bacillus subtilis [22] = assay: Bactericidal activity against Bacillus subtilis MTCC 121 after 24 hrs by serial dilution method; type: functional; details: MTCC 121, 24 h
Staphylococcus aureus [23] = assay: Bactericidal activity against Staphylococcus aureus MLS16 MTCC 2940 after 24 hrs by serial dilution method; type: functional; details: MLS16 MTCC 2940, 24 h
Micrococcus luteus [24] = assay: Bactericidal activity against Micrococcus luteus MTCC 2470 after 24 hrs by serial dilution method; type: functional; details: MTCC 2470, 24 h
Raoultella planticola [25] = assay: Bactericidal activity against Klebsiella planticola MTCC 530 after 24 hrs by serial dilution method; type: functional; details: MTCC 530, 24 h
Escherichia coli [26] = assay: Bactericidal activity against Escherichia coli MTCC 739 after 24 hrs by serial dilution method; type: functional; details: MTCC 739, 24 h
Candida albicans [27] = assay: Fungicidal activity against Candida albicans MTCC 3017 after 24 hrs by serial dilution method; type: functional; details: MTCC 3017, 24 h
Candida albicans [28] = assay: Fungicidal activity against Candida albicans MTCC 183 after 24 hrs by serial dilution method; type: functional; details: MTCC 183, 24 h
Candida albicans [29] = assay: Fungicidal activity against Candida albicans MTCC 227 after 24 hrs by serial dilution method; type: functional; details: MTCC 227, 24 h
Candida albicans [30] = assay: Fungicidal activity against Candida albicans MTCC 854 after 24 hrs by serial dilution method; type: functional; details: MTCC 854, 24 h
Candida albicans [31] = assay: Fungicidal activity against Candida albicans MTCC 1637 after 24 hrs by serial dilution method; type: functional; details: MTCC 1637, 24 h
Candida albicans [32] = assay: Fungicidal activity against Candida albicans MTCC 3018 after 24 hrs by serial dilution method; type: functional; details: MTCC 3018, 24 h
Candida albicans [33] = assay: Fungicidal activity against Candida albicans MTCC 3958 after 24 hrs by serial dilution method; type: functional; details: MTCC 3958, 24 h
Candida albicans [34] = assay: Fungicidal activity against Candida albicans MTCC 4748 after 24 hrs by serial dilution method; type: functional; details: MTCC 4748, 24 h
Candida albicans [35] = assay: Fungicidal activity against Candida albicans MTCC 7315 after 24 hrs by serial dilution method; type: functional; details: MTCC 7315, 24 h
Candida parapsilosis [36] = assay: Fungicidal activity against Candida parapsilosis MTCC 1744 after 24 hrs by serial dilution method; type: functional; details: Lodderomyces parapsilosis, MTCC 1744, 24 h
[Candida] aaseri [37] = Fungicidal activity against Candida aaseri MTCC 1962 after 24 hrs by serial dilution method; type: functional; details: Yamadazyma aaseri, MTCC 1962, 24 h
Nakaseomyces glabratus [38] = assay: Fungicidal activity against Candida glabrata MTCC 3019 after 24 hrs by serial dilution method; type: functional; details: MTCC 3019, 24 h
Pichia kudriavzevii [39] = assay: Fungicidal activity against Candida krusei MTCC 3020 after 24 hrs by serial dilution method; type: functional; details: MTCC 3020, 24 h
Pichia sporocuriosa [40] = assay: Fungicidal activity against Issatchenkia hanoiensis MTCC 4755 after 24 hrs by serial dilution method; type: functional; details: MTCC 4755, 24 h
Staphylococcus aureus [41] = assay: Antibiofilm activity against Staphylococcus aureus MTCC 96 after 24 hrs by crystal violet staining based assay; type: functional, organism-based; details: MTCC 96, 24 h
Summary of the method: (§1)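 Biofilm inhibition tested for amine esters and esterquats. IC50 values (µg/mL) are the mean of three determinations, with ciprofloxacin as reference.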

Bacillus subtilis [42] = assay: Antibiofilm activity against Bacillus subtilis MTCC 121 after 24 hrs by crystal violet staining based assay; type: functional, organism-based; details: MTCC 121, 24 h; summary of the method: as §1
Staphylococcus aureus [43] = assay: Antibiofilm activity against Staphylococcus aureus MLS16 MTCC 2940 after 24 hrs by crystal violet staining based assay; type: functional, organism-based; details: MLS16 MTCC 2940, 24 h; summary of the method: as §1
Micrococcus luteus [44] = assay: Antibiofilm activity against Micrococcus luteus MTCC 2470 after 24 hrs by crystal violet staining based assay; type: functional, organism-based; details: MTCC 2470, 24 h; summary of the method: as §1

- MIC (Staphylococcus aureus [1]): 3.9 µg/mL
- MIC (Bacillus subtilis [2]): 7.8 µg/mL
- MIC (Staphylococcus aureus [3]): 7.8 µg/mL
- MIC (Micrococcus luteus [4]): 3.9 µg/mL
- MIC (Escherichia coli [6]): 31.2 µg/mL
- MIC (Pseudomonas aeruginosa): > 125 µg/mL
- MIC (Candida albicans [7]): 15.6 µg/mL
- MIC (Candida albicans [8]): 15.6 µg/mL
- MIC (Candida albicans [9]): 31.2 µg/mL
- MIC (Candida albicans [10]): 15.6 µg/mL
- MIC (Candida albicans [11]): 31.2 µg/mL
- MIC (Candida albicans [12]): 15.6 µg/mL
- MIC (Candida albicans [13]): 31.2 µg/mL
- MIC (Candida albicans [14]): 15.6 µg/mL
- MIC (Candida albicans [15]): 15.6 µg/mL
- MIC (Candida parapsilosis [16]): 15.6 µg/mL
- MIC ([Candida] aaseri [17]): 31.2 µg/mL
- MIC (Nakaseomyces glabratus [18]): 15.6 µg/mL
- MIC (Pichia kudriavzevii [19]): 15.6 µg/mL
- MIC (Pichia sporocuriosa [20]): 15.6 µg/mL
- IC50 (Staphylococcus aureus [41]): 2.5 µg/mL
- IC50 (Bacillus subtilis [42]): 4.8 µg/mL
- IC50 (Staphylococcus aureus [43]): 3.2 µg/mL
- IC50 (Micrococcus luteus [44]): 2.1 µg/mL
SMILES: CCCCCC[N+](C)(C)CCCCCCCCCCC(=O)OC.[Cl-]
- MIC (Raoultella planticola [5]): 15.6 µg/mL
- MBC (Staphylococcus aureus [21]): 7.8 µg/mL
- MBC (Bacillus subtilis [22]): 7.8 µg/mL
- MBC (Staphylococcus aureus [23]): 15.6 µg/mL
- MBC (Micrococcus luteus [24]): 7.8 µg/mL
- MBC (Raoultella planticola [25]): 31.2 µg/mL
- MBC (Escherichia coli [26]): 62.5 µg/mL
- MFC (Candida albicans [27]): 31.2 µg/mL
- MFC (Candida albicans [28]): 31.2 µg/mL
- MFC (Candida albicans [29]): 62.5 µg/mL
- MFC (Candida albicans [30]): 31.2 µg/mL
- MFC (Candida albicans [31]): 62.5 µg/mL
- MFC (Candida albicans [32]): 31.2 µg/mL
- MFC (Candida albicans [33]): 31.2 µg/mL
- MFC (Candida albicans [34]): 15.6 µg/mL
- MFC (Candida albicans [35]): 15.6 µg/mL
- MFC (Candida parapsilosis [36]): 31.2 µg/mL
- MFC ([Candida] aaseri [37]): 62.5 µg/mL
- MFC (Nakaseomyces glabratus [38]): 31.2 µg/mL
- MFC (Pichia kudriavzevii [39]): 31.2 µg/mL
- MFC (Pichia sporocuriosa [40]): 31.2 µg/mL
